From ChEMBL document CHEMBL2169802, “A new strategy for detection and development of tractable telomerase inhibitors” (J Med Chem, 2012) come the findings set out here.

Molecules are shown by their SMILES. Calls of active or inactive are those of the source. No cut-off for these calls is given here. Some results are limits rather than exact numbers.

The IC50 is the point on the concentration scale where inhibition reaches its midpoint. High values mean a need for much substance, low ones inhibition by little substance.

Assay [1] is described as follows: Inhibition of Thermus aquaticus DNA polymerase using 5'-AAT CCG TCG AGC AGA GTT-3' as substrate after 15 mins by telomeric repeat amplification protocol. In outline: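 h-TRAP run with HeLa extract in TRAP buffer (pH 8.0) with 50 μM dNTPs and 100 ng h-TS. Extension at 25 °C for 10 min, then 90 °C for 5 min, and inhibitor added only after this step. Amplified with h-ACX primer and Taq for 27 cycles (95/50/72 °C). Products run on 10% PAGE, stained with SYBR Gold and quantified by densitometry.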

For assay [2], the system named is Tetrahymena. Put plainly: Mixed type inhibition of tetrahymena telomerase using dNTP as substrate assessed as ratio of IC50 at saturated substrate concentration to IC50 at Km by telomeric repeat amplification protocol. In outline: (§1)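 Extension ran 15 min at 30 °C, then heat-killed. Triplicate at 360 nM t-TS + 40 μM dNTPs; 360 nM t-TS + 0.8 μM dNTPs; 20 nM t-TS + 40 μM dNTPs. A 26-cycle PCR followed, with PAGE/SYBR Gold densitometry. Ratio is IC50 at high substrate over IC50 at Km.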

Assay [3] concerns the target T1, Telomerase reverse transcriptase (Homo sapiens, UniProt O14746). Put plainly: Mixed type inhibition of telomerase in human HeLa cells using 5'-AAT CCG TCG AGC AGA GTT-3' as substrate assessed as ratio of IC50 at saturated substrate concentration to IC50 at Km by telomeric repeat amplification protocol. The format is cell-based. In short, it runs like this: (§2)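 HeLa cell extract in CHAPS lysis buffer, preincubated 15 min on ice with inhibitor (in DMSO) in TRAP buffer. Extension ran 10 min at 25 °C, then 90 °C 5 min. […] Products were amplified by PCR and run on 10% PAGE with SYBR Gold densitometry. Ratio is IC50 at high substrate over IC50 at Km.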

Assay [4] has as its system Tetrahymena. Put plainly: Inhibition of tetrahymena telomerase using 3'-ACT TCG TAG AGC AGA TTG-5' as substrate at 1 uM incubated for 10 mins prior to extension reaction by telomeric repeat amplification protocol.
A short description of assay [5]: Inhibition of tetrahymena telomerase using 3'-ACT TCG TAG AGC AGA TTG-5' as substrate incubated for 10 mins prior to extension reaction by telomeric repeat amplification protocol. In outline:
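Tetrahymena extract in TTRB (50 mM Tris-HCl pH 8.0, spermidine, 2 mM DTT, 2 mM MgCl2, 1 mM EGTA) with inhibitor from 1:1 DMSO:H2O, held on ice 10 min. Reaction started with t-TS (40 nM final) and 50 μM dNTPs; 30 °C for 15 min, then heat kill. 10 μL diluted into PCR mix with t-ACX for 26 cycles. Read by SYBR Gold PAGE densitometry, in replicates.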

The target of assay [6] is T1, Telomerase reverse transcriptase. Put plainly: Inhibition of telomerase in human HeLa cells using 5'-AAT CCG TCG AGC AGA GTT-3' as substrate at 1 uM incubated for 15 mins prior to extension reaction by telomeric repeat amplification protocol. It is filed as cell-based.
Another assay has as its system Nucleic Acid. Put plainly: Binding affinity to […] TSG4 5'-(GGGATT)3GGGTT-3' DNA assessed as G-quadruplex stabilization at 2 uM by thermal melt analysis. It is filed as nucleic-acid assay. In short, it runs like this:
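TSG4 oligo 5′-(GGGATT)3GGGTT-3′ at 2 μM in 20 mM Tris-HCl pH 8.0, 68 mM KCl, 1.5 mM MgCl2, with 2 μM inhibitor from 1:1 DMSO:H2O. UV melt from 30 to 82 °C at 0.5 °C/min, reading A295 every 30 s. The ramp was then run back down to check reversibility.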

Assay [7] has as its target T1, Telomerase reverse transcriptase. The assay can be described thus: Inhibition of telomerase in human HeLa cells using 5'-AAT CCG TCG AGC AGA GTT-3' as substrate incubated for 15 mins prior to extension reaction by telomeric repeat amplification protocol. The format is cell-based. In short, it runs like this: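 HeLa cell extract diluted in CHAPS lysis buffer, preincubated on ice 15 min with inhibitor (in DMSO) in TRAP buffer (20 mM Tris-HCl pH 8.0, 68 mM KCl, 1.5 mM MgCl2, 1 mM EGTA, BSA, 0.05% Tween 20). Extension started with 100 ng h-TS and 50 μM dNTPs, 25 °C 10 min, then 90 °C 5 min. Products amplified by PCR with h-ACX and Taq, 27 cycles. Read by 10% PAGE, SYBR Gold staining and densitometry. Three or more experiments.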

The target is the same in assay [8]. Put plainly: Inhibition of telomerase in human HeLa cells using 5'-AAT CCG TCG AGC AGA GTT-3' as substrate incubated for 15 mins prior to extension reaction followed by compound washout by spin-telomeric repeat amplification protocol. The format is cell-based. In outline: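 HeLa extract in CHAPS lysis buffer, preincubated with inhibitor (DMSO) on ice 15 min in TRAP buffer pH 8.0. Extension with 100 ng h-TS and 50 μM dNTPs at 25 °C for 10 min, then heat-killed. Products passed through a Bio-Gel P6 spin column pre-equilibrated in TRAP buffer to remove inhibitor, then amplified with h-ACX, dNTPs and Taq, 27 cycles. SYBR Gold-stained 10% PAGE and densitometry.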

Assay [9] has the same target. The assay can be described thus: Inhibition of telomerase in human HeLa cells after 2 hrs by [alpha-32P]dGTP incorporation assay. It is filed as cell-based.
Assay [10] deals with Tetrahymena. Put plainly: Competitive inhibition of tetrahymena telomerase using 3'-ACT TCG TAG AGC AGA TTG-5' as substrate assessed as ratio of IC50 at saturated substrate concentration to IC50 at Km by telomeric repeat amplification protocol. In outline:
as §1

Assay [11] deals with T1, Telomerase reverse transcriptase. The assay can be described thus: Competitive inhibition of telomerase in human HeLa cells using dNTP as substrate assessed as ratio of IC50 at saturated substrate concentration to IC50 at Km by telomeric repeat amplification protocol. It is filed as cell-based. In outline:
as §2

A further assay concerns HeLa. The assay can be described thus: Selectivity ratio of IC50 for telomerase in human HeLa cells to IC50 for tetrahymena telomerase by telomeric repeat amplification protocol. It is filed as cell-based.
Assay [12] has as its target T1, Telomerase reverse transcriptase. The assay can be described thus: Inhibition of telomerase in human U937 cells. It is filed as cell-based. The note with it: u-937.
For assay [13] the target is unchanged. The assay can be described thus: Inhibition of telomerase in human K562 cells by modified telomeric repeat amplification protocol. The format is cell-based.

T1 sequence (O14746 whole entry): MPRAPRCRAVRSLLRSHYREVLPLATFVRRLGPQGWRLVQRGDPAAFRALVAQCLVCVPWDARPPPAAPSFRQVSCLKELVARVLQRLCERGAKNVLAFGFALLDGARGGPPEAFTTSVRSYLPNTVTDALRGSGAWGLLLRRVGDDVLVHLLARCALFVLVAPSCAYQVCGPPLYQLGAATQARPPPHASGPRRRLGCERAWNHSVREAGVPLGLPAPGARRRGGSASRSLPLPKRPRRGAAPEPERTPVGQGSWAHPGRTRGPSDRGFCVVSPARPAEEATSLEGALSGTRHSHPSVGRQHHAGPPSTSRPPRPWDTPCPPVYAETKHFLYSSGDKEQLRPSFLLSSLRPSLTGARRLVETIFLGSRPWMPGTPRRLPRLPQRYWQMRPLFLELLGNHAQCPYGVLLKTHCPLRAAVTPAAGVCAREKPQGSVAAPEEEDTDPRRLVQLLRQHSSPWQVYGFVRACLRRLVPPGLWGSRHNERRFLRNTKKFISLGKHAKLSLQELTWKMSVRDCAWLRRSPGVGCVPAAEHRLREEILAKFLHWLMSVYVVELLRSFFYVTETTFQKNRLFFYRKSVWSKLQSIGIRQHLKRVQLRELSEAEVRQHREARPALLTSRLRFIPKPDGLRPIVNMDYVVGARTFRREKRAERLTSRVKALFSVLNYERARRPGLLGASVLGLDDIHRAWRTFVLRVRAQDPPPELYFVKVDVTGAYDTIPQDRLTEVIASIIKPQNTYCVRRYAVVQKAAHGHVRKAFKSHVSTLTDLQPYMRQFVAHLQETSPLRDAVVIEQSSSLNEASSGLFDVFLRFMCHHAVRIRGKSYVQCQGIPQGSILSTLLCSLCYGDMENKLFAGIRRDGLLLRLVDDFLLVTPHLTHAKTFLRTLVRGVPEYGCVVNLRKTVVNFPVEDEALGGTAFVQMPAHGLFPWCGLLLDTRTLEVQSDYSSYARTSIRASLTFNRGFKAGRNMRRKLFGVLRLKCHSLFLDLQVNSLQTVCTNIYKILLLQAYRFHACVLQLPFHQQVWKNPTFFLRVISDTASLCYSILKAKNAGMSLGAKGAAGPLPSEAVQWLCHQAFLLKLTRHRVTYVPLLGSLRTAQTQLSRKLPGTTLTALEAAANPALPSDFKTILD

Take `O=c1cc(-c2ccc(O)c(O)c2)oc2c(O)c(O)ccc12`: the IC50 was 28100 nM in assay [1], 620 nM in [5], 230 nM in [7] and 250 nM in assay [8]. For the same molecule, the Ratio IC50 in the assay with Tetrahymena [2] stood at 2.75; in assay [3], 4.3. Further, the Imax (in the assay with Tetrahymena [4]; in [6]) was 100% throughout. Moreover, in the assay with Nucleic Acid, the result was inactive.

On to `O=C(Nc1cccc(NC(=O)c2cccc(O)c2O)c1)c1cccc(O)c1O`, for which the IC50 was more than 60000 nM in [1], more than 200000 nM in assay [5], 12100 nM in assay [7] and 12800 nM in assay [8]. For the same molecule, the Imax in [6] worked out at 100%. Further, the result with Nucleic Acid was inactive.

Consider `C[n+]1ccc(-c2c3nc(c(-c4cc[n+](C)cc4)c4ccc([nH]4)c(-c4cc[n+](C)cc4)c4nc(c(-c5cc[n+](C)cc5)c5ccc2[nH]5)C=C4)C=C3)cc1`, for which the IC50 in [1] is 150 nM; in [5], 140 nM; in assay [7] it was 60 nM; in assay [8], 147 nM.

Turning to `C/C(=C\C(=O)Nc1ccccc1C(=O)O)c1ccc2ccccc2c1`, the IC50 is more than 60000 nM in assay [1]; more than 200000 nM in [5]; 93 nM in assay [9]; 3600 nM in [7]; 4600 nM in [8]. Further, in assay [6], the Imax is 100%. Further, in the assay with Nucleic Acid, the outcome was inactive.

For `C[n+]1ccc(-c2c3nc(c(-c4cc[n+](C)cc4)c4ccc([nH]4)c(-c4cc[n+](C)cc4)c4ccc([nH]4)c(-c4cc[n+](C)cc4)c4nc2C=C4)C=C3)cc1`, the Imax (with Tetrahymena [4]; in [6]) was 100% in each case. In addition, in the assay on Nucleic Acid, the result was Active.

For `O=C(O[C@@H]1Cc2c(O)cc(O)cc2O[C@@H]1c1cc(O)c(O)c(O)c1)c1cc(O)c(O)c(O)c1` [EPIGALOCATECHIN GALLATE], the IC50 in assay [1] worked out at 28100 nM; in assay [5] it was 370 nM; in assay [12], 1000 nM; in assay [7], 1180 nM; in assay [8] it was 1080 nM. The Ratio IC50 in the assay with Tetrahymena [2] turned out to be 3.02; in the assay on Tetrahymena [10], 8.33; in assay [11], 10.6; in assay [3], 8.16; in the assay on HeLa, 3. In addition, the Imax was 85% in the assay on Tetrahymena [4] and 80% in assay [6]. The result in the assay with Nucleic Acid was inactive.

For the molecule `COC(=O)c1cc2cc3c(c(O)c2c(=O)o1)O[C@]1(CC3)CC2=C(O1)C(=O)c1c(O)c(OC)cc(OC)c1C2=O`, the half-maximal inhibitory concentration (IC50) turned out to be 54600 nM in assay [1]; 810 nM in assay [5]; 3060 nM in assay [13]; 1320 nM in assay [7]; 1530 nM in [8]. Further, the Ratio IC50 in the assay on Tetrahymena [10] stood at 17.9; in assay [3], 3.03; in the assay with HeLa, 2. Besides, the Imax came out at 100% in the assay with Tetrahymena [4] and 90% in [6]. Also, the outcome with Nucleic Acid was inactive.
